Test results from ChEMBL document CHEMBL4513216, “Probing the Open Global Health Chemical Diversity Library for Multistage-Active Starting Points for Next-Generation Antimalarials” (ACS Infect Dis, 2020).

Assay: Toxicity liver stage against HepG2, at 10uM
Type: cell-based
Parameters: test concentration 10 uM, cell line HepG2-A16-CD81EGFP
Details: human, HepG2-A16-CD81EGFP cells; read-out: INHIBITION
Outline: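 Uninfected HepG2-A16-CD81EGFP cells, 3 × 10^3 per well, 1536-well, plated on prespotted compound at 10 μM final, parasite-free screening media added to match infected plates; puromycin 10 μM positive, DMSO 0.5% negative; run in parallel with 48 h PbLuc assay at 37 °C, 5% CO2; viability by CellTiter-Glo luminescence, normalized to controls.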

Row | Compound | cytotoxicity at 10 µM [%]
1 | COc1ccc(Cl)cc1Nc1nc(N)c(C(C)=O)s1 | 2.52
2 | O=C1Nc2ccccc2/C1=C1\CCCCN1 | 4.95
3 | COCCNC(=O)CNC(=O)c1nc(Cc2c(Cl)cccc2Cl)no1 | 5.64
4 | COCC(=O)N1CC[C@H]2C[C@@H](c3nnc(C4CC4)o3)O[C@@H]2C1 | -6.77
5 | COc1ccc(Nc2nc3c(C)nn(C)c3c(=O)n2C)cc1 | -0.103
6 | COc1ccc(-c2cc3nc(CCNC(=O)C4CC4)nn3cn2)cc1 | 8.38
7 | CC(=O)N1CCC(C)(c2cc(C(=O)NCC3CC3)nc(C)n2)CC1 | 2.87
8 | COCCN1CCC(C)(c2cc(O)[nH]n2)CC1 | 2.02
9 | Cc1ncc(CN)c(-c2cn(C)c3ccccc23)n1 | 2.97
10 | Cc1ccc(C)c2c(C)c(C(=O)NCC[S+](C)[O-])[nH]c12 (stereo not drawn) | 3.03
11 | Cc1ncc(CN(C)C)c(C2CCCN2c2ncccn2)n1 (stereo not drawn) | -0.6
12 | CN(CC(=O)N(C)C)Cc1ccc(C#N)cc1F | 6.56
13 | CC(NC(=O)c1cccc[n+]1[O-])C1CC1 (stereo not drawn) | 5.31
14 | CC1COCCN1C(=O)COc1ccc(Oc2ccccn2)cc1 (stereo not drawn) | -8.87
15 | O=C(CCc1ccc(OC(F)(F)F)cc1)N1CCCS1(=O)=O | 3.42
16 | CCCNC(=O)CCNC(=O)N1CCC(=Cc2ccccc2)CC1 | 1.47
17 | Cc1ccccc1CS(=O)(=O)Cc1nc(C2CC2)no1 | 4.49
18 | CCN(CC)C(=O)CCNC(=O)N(C)Cc1ccc(SC)c(OC)c1 | -7.9
19 | CC(C)C(=O)Nc1ccc(C(O)Cn2nc(-c3cccs3)oc2=O)cc1 (stereo not drawn) | -5.31
20 | CC(C)N1CCC(NC(=O)NC2CCOc3ccc(Br)cc32)CC1 (stereo not drawn) | -6.64
21 | CC(=O)NCCCNC(=O)Nc1ccccc1-n1nc(C)cc1C | 6.57

Row | Compound | cytotoxicity at 10 µM [%]
22 | CN(Cc1cccc(C#N)c1)S(=O)(=O)N1CCOCC1 | 6.95
23 | Cc1nccn1-c1cc(CNC(=O)C2CCC(=O)NC2)ccn1 (stereo not drawn) | 4.83
24 | Cc1nnc2ccc(N3CCC4(CCOC4)C3)nn12 (stereo not drawn) | 4.29
25 | CCC(=O)Nc1cc(Br)cn(C)c1=O | -1.34
26 | FC(F)COc1ccccc1NCc1nnsc1Cl | -2.63
27 | O=C(NCCCc1cccs1)N1CCCCC1CCO (stereo not drawn) | 6.06
28 | CC(C)C(C)NC(=O)CN1CCSCC1 (stereo not drawn) | -0.662
29 | CN(C)c1ccc(CCCNC(=O)NCC(O)c2ccsc2)cc1 (stereo not drawn) | -6.88
30 | CCOCCN1CCN(Cc2nnc(-c3ccco3)o2)CC1 | -53.1
31 | COc1cccc(CNC(=O)Nc2ccc3[nH]nnc3c2)c1OC | 3.2
32 | Cc1cc(=O)c(C(=O)Nc2cccc(CCN3CCCC3)c2)c[nH]1 | 7.49
33 | CCC1CCCN(S(=O)(=O)c2cnc3onc(C)c3c2)C1 (stereo not drawn) | 4.72
34 | CC(C)(CO)CCCNC(=O)NC1(c2ccccc2F)CC1 | 9.08
35 | CN(C)C(=O)c1cccn1-c1ccc2c(c1)OCCO2 | 12.6
36 | CCc1ccc(C(=O)O)cc1S(=O)(=O)Nc1ccc(=O)n(C)c1 | 11.7
37 | CC(C)c1nncn1CCNC(=O)c1c(O)cc(F)cc1F | -1.99
38 | Cc1ccc2c(c1)OC(C)CN2C(=O)CCc1cscn1 (stereo not drawn) | -48.5
39 | Cc1cccc(C(=O)N2CCn3cc(CNC(=O)CC4CC4)nc3C2)n1 | -78.4
40 | O=C(c1ccco1)N1CCCn2cnc(COCC3CC3)c2C1 | -75.9
41 | Cc1cc(C(F)(F)F)nc(CCNC(C)Cn2cncn2)n1 (stereo not drawn) | 12
42 | O=C(O)c1ccccc1C1CCN(Cc2ccc(-c3cc[nH]n3)o2)C1 (stereo not drawn) | -10.2

Row | Compound | cytotoxicity at 10 µM [%]
43 | Cc1cnccc1N1CCN(C(=O)C2CC3(CCNCC3)CN2)CC1 (stereo not drawn) | -13.7
44 | O=C(Cc1cccnc1)NC1CCCN(CCCc2ccccc2)C1 (stereo not drawn) | 11.5
45 | CNc1nc(C(=O)N2CCn3nc(C(=O)OC)cc3C2)cs1 | -8.61
46 | O=C(C1CCCN(C2CCOCC2)C1)N1Cc2ccccc2C1 (stereo not drawn) | 2.49
47 | COc1cc(C)cc(C(C(=O)O)N2CCN(C3CCCC3)CC2)c1OC (stereo not drawn) | -4.27
48 | CC(C)C1CN(C(=O)c2cc(=O)[nH]c(=O)[nH]2)CCC(=O)N1CC1CC1 (stereo not drawn) | 1.08
49 | CCN(CC)C(=O)[C@@H]1C[C@H](N)CN1c1noc(-c2ccccc2)n1 | -49.8
50 | Cc1cc(C)n(CC(C)NCCn2nc(C)c(Cl)c2C)n1 (stereo not drawn) | -5.44
51 | O=C(c1cn(CCN2CCCCC2)nn1)N1CCCO1 | 5.87
52 | Cc1nc[nH]c1-c1nccn1CCN(C)S(C)(=O)=O | -6.03
53 | Cc1nonc1CN(C)Cc1nc(-c2cccc(F)c2F)oc1C | -2.71
54 | CC(=O)c1cc(CN2C[C@@H](CN3CCC(O)CC3)[C@@H](CO)C2)n(C)c1 | 7.58
55 | COc1ccc(F)c(CN2CC(=O)N(c3ccccc3C)CC2C)c1 (stereo not drawn) | -0.757
56 | CCN(CC)c1ccc(-c2ccc(C)c(S(N)(=O)=O)c2)nn1 | -7.99
57 | Nc1ccnc(C(=O)N2CCCC3(CCC(=O)N(C4CCCC4)C3)C2)c1 (stereo not drawn) | -19.8
58 | Cc1cc(N(C)CCN(C)C)n2nc(C)cc2n1 | 7.77
59 | COc1cc(N2CCC(c3nccn3Cc3ccccn3)CC2)ncn1 | -14.2
60 | O=C(c1cn2ccsc2n1)N1CCOCC(O)(CN2CCCC2)C1 (stereo not drawn) | 4.6
61 | COC(=O)NCc1cc2n(n1)CCCN(C(C)=O)C2 | -2.26
62 | Cn1ccnc1CC1CCCN(Cc2noc(C3CC3)n2)C1 (stereo not drawn) | -5.68
63 | Cc1cccc(-n2c(C)cc(C(=O)NS(C)(=O)=O)c2C)c1 | -4.08

Row | Compound | cytotoxicity at 10 µM [%]
64 | Cc1ccc(NC2CCN(C(=O)c3cc(C)sc3C)CC2)nn1 | -5.59
65 | Fc1ccc(-c2nnc(CN3CCCC3Cn3cncn3)o2)cc1 (stereo not drawn) | -10.5
66 | Cc1cc(C2CCCN2Cc2ccn(C)c(=O)c2)no1 (stereo not drawn) | -9.03
67 | Cc1nc2ccccc2c(=O)n1CCC(=O)N1CCNC(=O)C1 | -19
68 | c1ccc(-c2cnc(CN3CCn4c(nnc4C4CC4)C3)o2)cc1 | -7.67
69 | CCOc1ncccc1NC(=O)NCC(O)c1ccccc1OC (stereo not drawn) | -8.36
70 | Cc1ccc(C(=O)N2CCN(Cc3ccsc3)CC2)n1C | 0.914
71 | CCc1nc(C2CCCN2C(=O)c2cc(C3CC3)[nH]n2)no1 (stereo not drawn) | 1.03
72 | CCOCCN1CCCC(c2cc(C(N)=O)[nH]n2)C1 (stereo not drawn) | 3.78
73 | Cc1cnn(CC2CCCCN2C(=O)c2cc(C(N)=O)cs2)c1 (stereo not drawn) | 2.02
74 | Cc1nc2ccccc2nc1CN1CCCC1Cn1cncn1 (stereo not drawn) | -1.28
75 | CN(Cc1ccsc1)C(=O)CS(=O)(=O)Cc1ccc(Cl)c(Cl)c1 | -0.987
76 | O=C1NC2(CCN(C(=O)N3CCOCC3)CC2)CC1c1cccnc1 (stereo not drawn) | -128
77 | Cc1ccc(N2CCC3(CC2)CCN(C2CCOC2)CC3)nn1 (stereo not drawn) | 7.67
78 | CN(C)C(=O)[C@@H]1CCO[C@@H]2CCN(c3ncccn3)C[C@@H]21 | 8.31
79 | CC(C)NC(=O)C1CCC2(CCN(Cc3cnn(C)c3)CC2)CO1 (stereo not drawn) | 9.67
80 | Fc1cnc(N2CC[C@@H]3CN(Cc4ccncc4)CCO[C@@H]3C2)nc1 | 5.38
81 | Cc1ncccc1NC(=O)[C@@H]1C[C@@H]2CCN(Cc3cccs3)C[C@H]2O1 | -72.9
82 | Cn1cnc2c1C(COCc1ccccc1)N(Cc1cccnc1)CC2 (stereo not drawn) | 9.61
83 | CC(C)n1nc(Cn2cccn2)c2c1CN(CC1CCOC1)C2 (stereo not drawn) | 7.13
